Assay results gathered from unrelated publications.
Each line is one published result; the experiments were not run side by side.
Medium: plasma

| SMILES | test system | conditions | measurement | result |
| --- | --- | --- | --- | --- |
| C[C@H]1[C@@H](O)O[C@@H]2O[C@@]3(C)CC[C@H]4[C@H](C)CC[C@@H]1[C@@]24OO3 | male Sprague-Dawley rat | oral, 10 mg/kg | MRT(0-t) | 1.56 h |
| CCOc1c([C@H](C)n2nc(C)c3c(N)ncnc32)cc(Cl)c(F)c1[C@@H]1CNC(=O)C1 | male Sprague-Dawley rat | oral, 2 mg/kg, single dose | MRT(0-inf) | 8.49 h |
| C[C@H]1Oc2cc(cnc2N)-c2c(nn(C)c2C#N)CN(C)C(=O)c2ccc(F)cc21 | male Sprague-Dawley rat | oral, 5 mg/kg, single dose | MRT(0-t) | 6.6 h |
| COc1ccc(N(Cc2csc(-c3ccccc3)n2)C(=O)CCCCCC(=O)NO)cc1 | female Sprague-Dawley rat | intravenous, 5 mg/kg | MRT | 0.39 h |
| Nc1ccn([C@@H]2O[C@H](CO)[C@@H](O)C2(F)F)c(=O)n1 | male Sprague-Dawley rat | intravenous, 5 mg/kg | MRT(0-inf) | 0.13 h |
| CC[C@@H]([C@H](C)O)n1ncn(-c2ccc(N3CCN(c4ccc(OC[C@@H]5CO[C@@](Cn6cncn6)(c6ccc(F)cc6F)C5)cc4)CC3)cc2)c1=O | Sprague-Dawley rat | oral, 40 mg/kg | MRT(0-t) | 10.3 h |
| COc1nc(-c2cccc(-c3ccccc3)c2C)ccc1CNCCNC(=O)CCCCCCCCCCC(=O)N1CCN(CCNC(=O)c2cc3c(=O)n4cccc(C)c4nc3n(CCc3cccs3)c2=N)CC1 | male Sprague-Dawley rat | intravenous, 2 mg/kg | MRT(0-inf) | 5.1 h |
| O=C1CCC(N2Cc3cc(C4CCN(Cc5ccccc5)CC4)ccc3C2=O)C(=O)N1 (stereo not drawn) | male Sprague-Dawley rat | oral, 3 mg/kg | MRT(0-t) | 3 h |
| CONC(=O)c1cccc2c1cc(C)n2-c1nc2c(c(NCc3ccccc3)n1)CCCN2 | male Sprague-Dawley rat | oral, 10 mg/kg, single dose | MRT | 1.55 h |
| C[C@@]12C[C@@]3(O)O[C@@H](O1)[C@]1(COC(=O)c4ccccc4)[C@H]3C[C@@]12O[C@@H]1O[C@H](CO)[C@@H](O)[C@H](O)[C@H]1O | male Sprague-Dawley rat | oral, 80 mg/kg | MRT(0-t) | 5.13 h |
| C=CC(=O)N1CCC[C@@H](n2nc(-c3ccc(Oc4ccccc4)cc3)c3c(N)ncnc32)C1 | male Wistar rat | oral, 40 mg/kg | MRT | 4.55 h |
| COc1cc(-c2cc(C(C)=O)n3ccccc23)c(OC)cc1Cn1ccnc1 | male Sprague-Dawley rat | oral, 5 mg/kg | MRT(0-t) | 1.73 h |
| C=CC(=O)N1CCC([C@@H]2CCNc3c(C(N)=O)c(-c4ccc(Oc5ccccc5)cc4)nn32)CC1 | Sprague-Dawley rat | oral, 16 mg/kg | MRT(0-t) | 3.81 h |
| CC(=O)c1c(C)c2cnc(Nc3ccc(N4CCNCC4)cn3)nc2n(C2CCCC2)c1=O | male Sprague-Dawley rat | intravenous, 5 mg/kg | MRT | 2.5 h |
| Cn1c(=O)c2[nH]cnc2n(C)c1=O | male Sprague-Dawley rat | intravenous, 11.25 mg/kg | MRT(0-t) | 3.3 h |
